From paper PMC3262993 (Chemmedchem, 2009)
Like-named read-outs stand apart in the source and are kept apart here.

Experiments:
[1] = test system: tactile allodynia in a paclitaxel-induced neuropathic pain model; test: Tactile allodynia in paclitaxel-induced neuropathic pain model; type: in vivo, rat; details: paclitaxel-treated rats; for Effect on mechanical (tactile) allodynia: intraperitoneal administration
Method in brief: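 Adult male Sprague Dawley rats (120–150 g) were housed three per cage on a 12 h light/dark cycle. Paclitaxel was given at 1.0 mg kg−1 i.p. daily for 4 days (cumulative 4 mg kg−1), with vehicle 10 % Cremophor EL in saline at 1 mL kg−1. Hind-paw mechanical withdrawal was tested daily from day 0 after ≥30 min acclimation on wire mesh. Test compound was given i.p.; n = 5–6 per group.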

[2] = biological target: recombinant human CB1 (hCB1) (Homo sapiens, UniProt P21554); test: γ-[35S]GTP functional assay, hCB1; type: biochemical
Sequence of recombinant human CB1 (hCB1) (P21554 whole entry): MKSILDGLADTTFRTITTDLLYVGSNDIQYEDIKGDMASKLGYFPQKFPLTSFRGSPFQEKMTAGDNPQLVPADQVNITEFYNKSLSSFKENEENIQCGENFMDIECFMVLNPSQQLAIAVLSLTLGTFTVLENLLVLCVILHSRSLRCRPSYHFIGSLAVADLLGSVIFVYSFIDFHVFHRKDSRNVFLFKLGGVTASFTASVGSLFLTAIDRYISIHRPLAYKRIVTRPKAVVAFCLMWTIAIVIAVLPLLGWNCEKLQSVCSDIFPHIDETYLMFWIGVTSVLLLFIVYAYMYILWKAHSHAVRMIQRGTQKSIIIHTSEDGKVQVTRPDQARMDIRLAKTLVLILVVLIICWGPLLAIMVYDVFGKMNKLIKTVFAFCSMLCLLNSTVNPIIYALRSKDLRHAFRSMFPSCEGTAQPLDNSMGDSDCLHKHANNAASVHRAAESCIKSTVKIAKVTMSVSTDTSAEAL

[3] = test system: TC7
[4] = biological target: hCB1 (Homo sapiens, UniProt P21554); test: Radioligand competitive binding assay, hCB1
Sequence of hCB1 (P21554 whole entry): as above

[5] = test system: strain TA98
[6] = test system: plasma protein; details: 1.0E-05 M
[7] = biological target: recombinant human CB2 (hCB2) (Homo sapiens, UniProt P34972); test: γ-[35S]GTP functional assay, hCB2; type: biochemical; details: for γ-[35S]GTP hCB2 Emax: percentage relative to the efficacy of compound 7
Sequence of recombinant human CB2 (hCB2) (P34972 whole entry): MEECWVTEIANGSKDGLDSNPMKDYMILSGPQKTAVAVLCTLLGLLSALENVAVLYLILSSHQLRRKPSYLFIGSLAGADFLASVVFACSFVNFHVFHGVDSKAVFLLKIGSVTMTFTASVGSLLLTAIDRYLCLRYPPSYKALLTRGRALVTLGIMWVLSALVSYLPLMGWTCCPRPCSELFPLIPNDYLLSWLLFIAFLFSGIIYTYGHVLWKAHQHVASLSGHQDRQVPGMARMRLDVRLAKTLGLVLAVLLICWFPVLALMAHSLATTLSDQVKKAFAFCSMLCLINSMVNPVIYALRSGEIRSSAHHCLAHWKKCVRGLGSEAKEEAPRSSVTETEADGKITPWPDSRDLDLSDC

[8] = PBS, pH 7.4, at 2.0 × 10^-4 M
[9] = biological target: K+ channel hERG (Homo sapiens, UniProt Q12809)
Sequence of K+ channel hERG (Q12809 whole entry): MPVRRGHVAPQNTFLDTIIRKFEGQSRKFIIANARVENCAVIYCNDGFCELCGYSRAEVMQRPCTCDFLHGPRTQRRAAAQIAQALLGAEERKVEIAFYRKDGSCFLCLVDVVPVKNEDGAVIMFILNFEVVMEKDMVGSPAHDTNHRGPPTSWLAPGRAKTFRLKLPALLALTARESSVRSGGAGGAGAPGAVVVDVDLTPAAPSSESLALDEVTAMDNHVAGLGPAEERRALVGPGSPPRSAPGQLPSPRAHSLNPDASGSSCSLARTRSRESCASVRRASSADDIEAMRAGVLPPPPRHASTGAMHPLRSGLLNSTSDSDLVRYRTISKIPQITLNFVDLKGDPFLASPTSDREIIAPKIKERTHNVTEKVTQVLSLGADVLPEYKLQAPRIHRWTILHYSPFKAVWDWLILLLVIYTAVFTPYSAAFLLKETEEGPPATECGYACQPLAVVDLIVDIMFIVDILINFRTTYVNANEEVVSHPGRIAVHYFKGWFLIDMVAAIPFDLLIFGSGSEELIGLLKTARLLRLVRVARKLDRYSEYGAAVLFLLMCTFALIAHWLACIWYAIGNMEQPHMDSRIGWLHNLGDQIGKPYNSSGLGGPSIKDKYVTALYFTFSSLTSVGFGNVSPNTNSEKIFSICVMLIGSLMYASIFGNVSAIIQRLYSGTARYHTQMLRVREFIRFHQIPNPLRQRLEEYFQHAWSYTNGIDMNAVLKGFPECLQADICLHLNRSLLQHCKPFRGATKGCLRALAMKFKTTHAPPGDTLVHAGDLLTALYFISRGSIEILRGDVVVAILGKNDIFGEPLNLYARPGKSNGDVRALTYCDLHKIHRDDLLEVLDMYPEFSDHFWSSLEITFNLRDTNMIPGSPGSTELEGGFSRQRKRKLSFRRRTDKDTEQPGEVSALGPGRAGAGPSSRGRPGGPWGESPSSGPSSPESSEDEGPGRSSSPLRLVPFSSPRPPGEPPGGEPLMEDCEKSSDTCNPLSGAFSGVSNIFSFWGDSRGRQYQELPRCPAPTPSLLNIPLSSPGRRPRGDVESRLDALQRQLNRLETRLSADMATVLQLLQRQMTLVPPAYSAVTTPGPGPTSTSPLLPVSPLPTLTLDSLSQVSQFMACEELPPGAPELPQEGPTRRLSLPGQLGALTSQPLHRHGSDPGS

[10] = biological target: hCB2 (Homo sapiens, UniProt P34972); test: Radioligand competitive binding assay
Sequence of hCB2 (P34972 whole entry): as the sequence (P34972 whole entry) above

[11] = test system: neuropathic pain in spinal nerve ligation and paclitaxel-induced neuropathy models; details: cited from earlier work
[12] = read-out: Ki hCB2, CHO-K1 membranes, 1 nM [3H]7, mean ± SEM

For `CN1CCCCC1Cn1cc(C(=O)c2cc([N+](=O)[O-])ccc2I)c2ccccc21` (stereo not shown) [Compound 1, AM1241, reference compound], the “Effects on tactile allodynia versus vehicle” value ([1]; i.p., 1, 3 and 5 mg kg^-1) was “not significantly different from the effects induced by the vehicle” and the “Effect on mechanical (tactile) allodynia” value [1] was “did not affect the paw withdrawal threshold”.
Molecule `CC1(Cc2ccccc2)COc2ccc(C(=O)NC3CCCCC3)cc21` (stereo not shown) [Compound 14, 3-Benzyl-3-methyl-2,3-dihydrobenzofuran-5-carboxylic acid cyclohexylamide] has an EC50 [2] of over 10 µM.
`CC1(Cc2ccccc2)COc2cc(C(=O)NC3CCCCC3)ccc21` (stereo not shown) [Compound 17, 3-Benzyl-3-methyl-2,3-dihydrobenzofuran-6-carboxylic acid cyclohexylamide] gave an EC50 [2] of over 10 µM.
In the case of `CC1(Cc2ccccc2)COc2cc(C(=O)N3CCCCC3)ccc21` (stereo not shown) [Compound 18, 3-Benzyl-3-methyl-2,3-dihydrobenzofuran-6-carboxylic acid piperidine amide], the “Intestinal permeability, assessment” value [3] is reported as “compatible with oral administration with no efflux”, the “A–B permeability (% recovery)” value ([3]; TC7, pH 6.5/7.4) is reported as 63.5 ± 6.5% and the “B–A permeability (% recovery)” value ([3]; TC7, pH 6.5/7.4) is reported as 85.5 ± 0.5%. For the same molecule, the “A–B permeability” value ([3]; TC7, pH 6.5/7.4, 1.0E-05 M) was 52.2 ± 1.7 10^−6 cm s^−1, the “B–A permeability” value ([3]; TC7, pH 6.5/7.4, 1.0E-05 M) was 16.2 ± 0.2 10^−6 cm s^−1 and the Ki ([4]; read-out: Ki hCB1, mean ± SEM) was over 10 µM. For the same molecule, the “Genetic toxicity (Ames test)” value ([5]; up to 10 μM) was “No genetic toxicity”, the “Ames test (strain TA98 +S9)” value ([5]; with S9) was under 0 and the “Ames test (strain TA98)” value ([5]; without S9) was under 0. For the same molecule, the “Protein bound (human)” value [6] was 82.8 ± 11.1%, the “Protein recovery (human)” value [6] was 95.6 ± 13.6% and the “γ-[35S]GTP hCB2 Emax” value [7] was 88.3%. For the same molecule, the Aqueous solubility [8] was 31.8 ± 1.8 μm μM, the Cardiac toxicity [9] was “did not show any cardiac toxicity” and the “K+ channel hERG automated patch-clamp (cardiac toxicity)” value ([9]; at 1 μM) was “inactive at 1 μm”. For the same molecule, the Ki [10, 12] was 0.422 ± 0.123 µM, the “Effect on locomotor behavior” value ([11]; rats) was “without affecting locomotor behavior” and the “Effect on neuropathic pain” value ([11]; spinal nerve ligation and paclitaxel-induced neuropathy models in rats) was “reversed neuropathic pain”.
With `CCC/C=C/CC1(C)COc2cc(C(=O)N3CCCCC3)ccc21` (stereo not shown) [Compound 19] the “γ-[35S]GTP hCB1 Emax” value ([2]; percentage relative to the efficacy of compound 7) was 60%, the “γ-[35S]GTP hCB2 Emax” value [7] was 97.1% and the Ki [10, 12] was 0.0836 ± 0.0238 µM. The “%MPE for reversing mechanical allodynia versus vehicle” value ([1]; i.p., 15 mg kg^-1) was “significantly different (P <0.05) from that of the vehicle” and the “Effect on mechanical (tactile) allodynia” value [1] was “suppressed mechanical allodynia”.
Molecule `CCC/C=C/CC1(C)COc2cc(C(=O)NC3CCCCC3)ccc21` (stereo not shown) [Compound 20, 3-((E)-Hex-2-enyl)-3-methyl-2,3-dihydrobenzofuran-6-carboxylic acid cyclohexylamide] has a Ki [4] of over 1 µM, an EC50 [2] of over 10 µM and an EC50 [7] of 0.839 ± 0.0055 µM. For the same molecule, the Ki [10] was over 1 µM.
Molecule `CC1(Cc2ccccc2)COc2cc(C(=O)N3CCOCC3)ccc21` (stereo not shown) [Compound 22, (3-Benzyl-3-methyl-2,3-dihydrobenzofuran-6-yl)morpholinomethanone] has an EC50 [2] of over 10 µM and an EC50 [7] of 5.583 ± 0.0044 µM.
With `CN(C(=O)c1ccc2c(c1)OCC2(C)Cc1ccccc1)C(C)(C)C` (stereo not shown) [Compound 23, 3-Benzyl-N-tert-butyl-N,3-dimethyl-2,3-dihydrobenzofuran-6-carboxamide] the EC50 [2] was 2.58 ± 0.0015 µM and the EC50 [7] was 0.0953 ± 0.0018 µM.
Molecule `CC1(Cc2ccccc2)COc2cc(C(=O)NCC3CCOCC3)ccc21` (stereo not shown) [Compound 24, 3-Benzyl-3-methyl-2,3-dihydrobenzofuran-6-carboxylic acid (tetrahydropyran-4-ylmethyl)amide] has an EC50 [2] of over 10 µM and an EC50 [7] of 0.659 ± 0.0014 µM.
Molecule `CC1(Cc2cccc3ccccc23)COc2cc(C(=O)NC3CCCCC3)ccc21` (stereo not shown) [Compound 27, 3-Methyl-3-naphthalen-1-ylmethyl-2,3-dihydrobenzofuran-6-carboxylic acid cyclohexylamide] has an EC50 [2] of over 10 µM and an EC50 [7] of over 10 µM.
Work on `CC1(Cc2cccc3ccccc23)COc2cc(C(=O)N3CCCCC3)ccc21` (stereo not shown) [Compound 28, (3-Methyl-3-naphthalen-1-ylmethyl-2,3-dihydrobenzofuran-6-yl)-piperidin-1-ylmethanone] yielded an EC50 [2] of over 10 µM and an EC50 [7] of over 10 µM.
With `CC1(Cc2ccc3ccccc3c2)COc2cc(C(=O)N3CCCCC3)ccc21` (stereo not shown) [Compound 29, (3-Methyl-3-naphthalen-2-ylmethyl-2,3-dihydrobenzofuran-6-yl)-piperidin-1-ylmethanone] the Ki [4] was 0.43 ± 0.039 µM, the EC50 [2] was over 10 µM and the EC50 [7] was 0.875 ± 0.0014 µM. It also gave a Ki [10] of 0.49 ± 0.045 µM.
Work on `CC1(Cc2ccc(Cl)cc2)COc2cc(C(=O)N3CCCCC3)ccc21` (stereo not shown) [Compound 30, [3-(4-Chlorobenzyl)-3-methyl-2,3-dihydrobenzofuran-6-yl]piperidin-1-ylmethanone] yielded an EC50 [2] of 1.363 ± 0.0014 µM, an Emax ([2]; read-out: γ-[35S]GTP hCB1 Emax) of 86.9% and an EC50 [7] of 0.0562 ± 0.0012 µM. The Ki [10] was 0.123 ± 0.0165 µM.
Work on `COc1ccc(CC2(C)COc3cc(C(=O)N4CCCCC4)ccc32)cc1` (stereo not shown) [Compound 31, [3-[(4-Methoxyphenyl)methyl]-3-methyl-2,3-dihydrobenzofuran-6-yl]-(1-piperidyl)methanone] yielded an EC50 [2] of over 10 µM and an EC50 [7] of 0.235 µM.
`CC1(Cc2ccncc2)COc2cc(C(=O)N3CCCCC3)ccc21` (stereo not shown) [Compound 32, [3-Methyl-3-(4-pyridylmethyl)-2,3-dihydrobenzofuran-6-yl]-(1-piperidyl)methanone] showed an EC50 [2] of over 10 µM and an EC50 [7] of 2.8 µM.
With `C[C@@]1(Cc2ccccc2)COc2cc(C(=O)N3CCCCC3)ccc21` [Compound 33, (S)-3-Benzyl-3-methyl-2,3-dihydrobenzofuran-6-carboxylic acid piperidine amide] the “γ-[35S]GTP hCB2 Emax” value [7] was 86%.
For `C[C@]1(Cc2ccccc2)COc2cc(C(=O)N3CCCCC3)ccc21` [Compound 34, (R)-3-benzyl-3-methyl-2,3-dihydrobenzofuran-6-carboxylic acid piperidine amide], the “γ-[35S]GTP hCB2 Emax” value [7] was 43.3%.
